Experiments:
[1] = biological target: T1, Tyrosine-protein phosphatase non-receptor type 1 (Homo sapiens) (UniProt P18031); test: Inhibition of N-terminal polyHis-tagged human PTP1B1 (1 to 303 residues) expressed in Escherichia coli BL21(DE3)pLysS assessed as enzyme residual activity using pNPP as substrate at 5 uM by spectrophotometric analysis
T1 sequence (whole entry): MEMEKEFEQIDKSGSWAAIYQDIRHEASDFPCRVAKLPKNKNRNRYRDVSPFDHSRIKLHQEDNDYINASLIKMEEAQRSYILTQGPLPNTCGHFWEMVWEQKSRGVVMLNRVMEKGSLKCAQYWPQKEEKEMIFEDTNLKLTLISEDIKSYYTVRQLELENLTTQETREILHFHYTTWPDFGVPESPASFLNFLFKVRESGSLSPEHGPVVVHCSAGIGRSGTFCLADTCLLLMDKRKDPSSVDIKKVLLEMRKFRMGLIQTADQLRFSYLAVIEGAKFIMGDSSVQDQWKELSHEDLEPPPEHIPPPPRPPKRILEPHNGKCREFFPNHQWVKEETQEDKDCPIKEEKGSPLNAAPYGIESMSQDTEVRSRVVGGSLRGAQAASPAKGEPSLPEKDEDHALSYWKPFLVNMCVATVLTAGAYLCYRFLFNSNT
Method in brief: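 His-tagged human PTP1B (1–303) from E. coli BL21(DE3)pLysS, assayed in 0.075 M β,β-dimethylglutarate pH 7.0 with 1 mM EDTA, 0.1 mM DTT and pNPP. Reaction stopped with 0.1 M KOH; p-nitrophenol read at 400 nm. IC50 from 15–16 inhibitor concentrations in triplicate, normalized to control, fitted by nonlinear regression. Single-point residual activity at 5 µM.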

[2] = biological target: Aldo-keto reductase family 1 member B1 (Homo sapiens, UniProt P15121); test: Inhibition of human recombinant AKR1B1 expressed in Escherichia coli BL21(DE3)pLysS using L-idose as substrate by NADPH oxidation based absorbance analysis

An Activity [1] of 87.6% and an IC50 [2] of 220 nM were found for `O=C(O)CN1C(=O)/C(=C/c2ccc(OCCCOc3ccccc3)cc2)SC1=S` in this work.

An Activity [1] of 99.8% and an IC50 [2] of 38200 nM were found for `O=C(O)CCN1C(=O)/C(=C/c2ccc(OCCCc3ccccc3)cc2)SC1=S` in this work.

An Activity [1] of 77% and an IC50 [2] of 2100 nM were found for `O=C(O)CCN1C(=O)/C(=C/c2cccc(OCCCOc3ccccc3)c2)SC1=S` in this work.
